In ChEMBL document CHEMBL1629560, “Gain-of-function mutations in the transcription factor MRR1 are responsible for overexpression of the MDR1 efflux pump in fluconazole-resistant Candida dubliniensis strains” (2008):
In brackets after ≈: the same amount, converted by molar mass.

Key:
Candida albicans [1] = assay: Antimicrobial activity against Candida albicans harboring MRR1 CD57A mutant gene by microdilution method
Candida dubliniensis [2] = assay: Antimicrobial activity against Candida dubliniensis harboring MRR1 CD57B mutant gene by microdilution method; type: functional
Method in brief: (§1)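 MRR1 alleles were expressed from the ADH1 promoter as single-copy integrations in C. albicans SC5314 mrr1Δ mutants, selected with nourseothricin. Broth microdilution was run in HR medium with NaHCO3 and 0.2 M phosphate buffer (pH 7.2), using serial twofold dilutions. Starting assay concentrations were fluconazole 200 μg/ml, cerulenin 50 μg/ml and brefeldin A 200 μg/ml.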

Candida albicans [3] = assay: Antimicrobial activity against mrr1-deficient Candida albicans by microdilution method; type: functional
Method in brief: (§2)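 Broth microdilution was run in HR medium with NaHCO3 and 0.2 M phosphate buffer (pH 7.2), using serial twofold dilutions. Starting assay concentrations were fluconazole 200 μg/ml, cerulenin 50 μg/ml and brefeldin A 200 μg/ml. Fluconazole stock was prepared in water; cerulenin and brefeldin A stocks were in DMSO. Strains were kept at −80°C and subcultured on YPD at 30°C.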

Candida dubliniensis [4] = assay: Antimicrobial activity against Candida dubliniensis harboring MRR1 CM1 mutant gene by microdilution method; type: functional
Method in brief: as §1

Candida albicans [5] = assay: Antimicrobial activity against Candida albicans harboring MRR1 CD51-2A mutant gene by microdilution method
Candida albicans [6] = assay: Antimicrobial activity against Candida albicans harboring P683S mutation in MRR1F5 gene by microdilution method
Candida albicans [7] = assay: Antimicrobial activity against Candida albicans harboring MRR1 gene by microdilution method; type: functional
Method in brief: as §1

Candida dubliniensis [8] = assay: Antimicrobial activity against Candida dubliniensis harboring MRR1 CD57 mutant gene by microdilution method; type: functional
Method in brief: as §1

Candida dubliniensis [9] = assay: Antimicrobial activity against Candida dubliniensis harboring MRR1 CM2 mutant gene by microdilution method; type: functional
Method in brief: as §1

Candida albicans [10] = assay: Antimicrobial activity against Candida albicans harboring MRR1 CD51-2B mutant gene by microdilution method
Candida albicans [11] = assay: Antimicrobial activity against wild-type Candida albicans SC5314 by microdilution method; type: functional
Method in brief: as §2

Compound	MIC (Candida albicans [1]) [µg/mL]	MIC (Candida dubliniensis [2]) [µg/mL]	MIC (Candida albicans [3]) [µg/mL]	MIC (Candida dubliniensis [4]) [µg/mL]	MIC (Candida albicans [5]) [µg/mL]	MIC (Candida albicans [6]) [µg/mL]	MIC (Candida albicans [7]) [µg/mL]	MIC (Candida dubliniensis [8]) [µg/mL]	MIC (Candida dubliniensis [9]) [µg/mL]	MIC (Candida albicans [10]) [µg/mL]	MIC (Candida albicans [11]) [µg/mL]
C[C@H]1CCC/C=C/[C@@H]2C[C@H](O)C[C@H]2[C@H](O)/C=C/C(=O)O1 [BREFELDIN A]	12.5 (≈ 44.6 µM)	12.5 (≈ 44.6 µM)	1.56 (≈ 5.56 µM)	1.56 (≈ 5.56 µM)	12.5 (≈ 44.6 µM)	25 (≈ 89.2 µM)	1.56 (≈ 5.56 µM)	1.56 (≈ 5.56 µM)	12.5 (≈ 44.6 µM)	3.13 (≈ 11.2 µM)	1.56 (≈ 5.56 µM)
C/C=C/C/C=C/CCC(=O)[C@H]1O[C@H]1C(N)=O [CERULENIN]	3.13 (≈ 14 µM)	3.13 (≈ 14 µM)	0.2 (≈ 0.896 µM)	0.2 (≈ 0.896 µM)	3.13 (≈ 14 µM)	6.25 (≈ 28 µM)	0.2 (≈ 0.896 µM)	0.2 (≈ 0.896 µM)	3.13 (≈ 14 µM)	0.78 (≈ 3.49 µM)	0.2 (≈ 0.896 µM)
OC(Cn1cncn1)(Cn1cncn1)c1ccc(F)cc1F [FLUCONAZOLE]	0.78 (≈ 2.55 µM)	0.78 (≈ 2.55 µM)	0.1 (≈ 0.327 µM)	0.1 (≈ 0.327 µM)	0.78 (≈ 2.55 µM)	3.13 (≈ 10.2 µM)	0.1 (≈ 0.327 µM)	0.1 (≈ 0.327 µM)	0.78 (≈ 2.55 µM)	0.39 (≈ 1.27 µM)	0.1 (≈ 0.327 µM)
